The results in this text go back to ChEMBL document CHEMBL4028873, “The Discovery of a Dual TTK Protein Kinase/CDC2-Like Kinase (CLK2) Inhibitor for the Treatment of Triple Negative Breast Cancer Initiated from a Phenotypic Screen” (J Med Chem, 2017).

Activity calls are given as the source filed them. The rule behind the calls is not given here.

Data set [1] has as its system BT-474. Kind of data set: Cytotoxicity against human BT474 cells assessed as reduction in cell viability after 3 days by CellTiter-Glo assay. In kind it is cell-based. The following applies: BT-474, 72 h. A general note: In ATP-based viability assays light output follows the ATP content of the culture.
For data set [2], the system named is CAL-51. Kind of data set: Cytotoxicity against human CAL51 cells assessed as reduction in cell viability after 3 days by CellTiter-Glo assay. The following applies: CAL-51, 72 h. It is filed as functional, cell-based.
Data set [3] is described as follows: Metabolic stability in rat liver S9 fraction assessed as percent of compound remaining after 60 mins. It is filed as ADME, tissue-based. Conditions: read-out: Stability.
A short description of data set [4]: Clearance in rat at 2 mg/kg, iv. It is filed as ADME, organism-based. The following applies: in vivo.
Data set [5] can be described thus: Mean residence time in rat at 2 mg/kg, iv. It is filed as ADME, organism-based. The following applies: in vivo.
Data set [6] can be described thus: Metabolic stability in human liver S9 fraction assessed as percent of compound remaining after 60 mins. In kind it is ADME, tissue-based. The following applies: read-out: Stability.
The nature of data set [7]: Clearance in SCID mouse at 10 mg/kg, iv. It is filed as ADME, organism-based. Conditions: in vivo.
Data set [8] can be described thus: Mean residence time in SCID mouse at 10 mg/kg, iv. It is filed as ADME, organism-based. Conditions: in vivo.
Data set [9] can be described thus: Volume of distribution at steady state in rat at 2 mg/kg, iv. In kind it is ADME, organism-based. The following applies: in vivo, read-out: Vdss.
The test system of data set [10] is Mus musculus. The data set can be described thus: Toxicity in SCID mouse xenografted with human CAL51 cells assessed as loss in body weight at 5 mg/kg, iv administered every 4 days for 16 days relative to control. It is filed as organism-based. The following applies: in vivo. A general note: Xenograft models place foreign cells or tissue in a host animal.
The subject of data set [11] is CAL-51. Kind of data set: Antiproliferative activity against human CAL51 cells xenografted in SCID mouse assessed as tumor growth inhibition at 5 mg/kg, iv administered every 4 days for 16 days. It is filed as functional, organism-based. The procedure, abridged:
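Mice bearing tumors of about 125 mm3 randomized (n = 8−10/group) and given compound intravenously at the listed doses and schedules. Tumors measured twice weekly by digital caliper on long and short axes; volume = width² × length/2.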

As usually defined, the IC50 is the concentration that gives 50% inhibition. For orientation: clearance means the volume of plasma or blood freed of the substance per unit of time. Broadly, the MRT is the average time that molecules of a dose stay in the body.

Take `COc1cc(C(=O)NCC(C)(C)O)ccc1Nc1nc(OC2CCCC2)c2c(-c3ccc4nc(C)oc4c3)c[nH]c2n1`: the IC50 in data set [1] was 10000 nM; in [2], 61 nM.

Regarding `CNC(=O)c1ccc(Nc2nc(O[C@H]3CCOC3)c3c(-c4ccc5nc(C)oc5c4)c[nH]c3n2)c(OC)c1`, the remaining at 1 h in data set [3] and in data set [6] was 62% in each case. Besides, the clearance in data set [4] came out at 27.4 mL/min/kg; in [7] it was 19.1 mL/min/kg. The mean residence time (MRT) amounted to 1 h in [5] and 0.73 h in [8]. The IC50 in [1] stood at 3760 nM; in data set [2] it was 17 nM. In addition, the Vd in data set [9] stood at 1.6 L/kg.

For `CNC(=O)c1ccc(Nc2nc(O)c3c(-c4ccc5nc(C)oc5c4)c[nH]c3n2)c(OC)c1`, the IC50 in data set [1] and in [2] was 10000 nM in each case.

Regarding `CNC(=O)c1ccc(Nc2nc(OC3CCCC3)c3c(-c4cc[nH]n4)c[nH]c3n2)c(OC)c1`, the remaining at 1 h in [3] worked out at 53%. The IC50 in [1] is 10000 nM; in [2], 460 nM.

Take `CNC(=O)c1ccc(Nc2nc(OC3CCCC3)c3c(-c4ccc(O)cc4)c[nH]c3n2)c(OC)c1`: the remaining at 1 h in [3] is 1%. The half-inhibitory concentration (IC50) in [1] amounted to 3320 nM; in data set [2], 13 nM.

For the compound `CNC(=O)c1ccc(Nc2nc(OC3CCCC3)c3c(-c4ccc(-c5ncc[nH]5)cc4)c[nH]c3n2)c(OC)c1`, the remaining at 1 h in data set [3] amounted to 64%. The IC50 in data set [1] worked out at 1730 nM; in [2] it was 8 nM.

Consider `CNC(=O)c1ccc(Nc2nc(OC3CCCC3)c3c(-c4ccccc4)c[nH]c3n2)c(OC)c1`, for which the remaining at 1 h in data set [3] was 86%. Also, the IC50 in data set [1] worked out at 10000 nM; in data set [2], 496 nM.

In the case of `CNC(=O)c1ccc(Nc2nc(OC3CCCC3)c3c(-c4ccc5nc(C)oc5c4)c[nH]c3n2)c(C)c1`, the IC50 in data set [1] is 9610 nM; in data set [2] it was 349 nM.

For the compound `CNC(=O)c1ccc(Nc2nc(OC3CCCC3)c3c(-c4cccc(O)c4)c[nH]c3n2)c(OC)c1`, the IC50 in [1] was determined as 10000 nM; in data set [2], 71 nM.

With `CNC(=O)c1ccc(Nc2nc(OC3CCCC3)c3c(-c4ccc(OC)cc4)c[nH]c3n2)c(OC)c1`, in data set [3], the remaining at 1 h came to 76%. Also, the IC50 in data set [1] stood at 10000 nM; in data set [2] it was 491 nM.

For `CNC(=O)c1ccc(Nc2nc(OC3CCCC3)c3c(-c4cccc(CO)c4)c[nH]c3n2)c(OC)c1`, in data set [3], the remaining at 1 h was 54%. The values for the IC50 in data set [1] and in [2] were 9990 nM and 30 nM, respectively.

As to `CNC(=O)c1ccc(Nc2nc(OC(C)C)c3c(-c4ccc5nc(C)oc5c4)c[nH]c3n2)c(OC)c1`, the values for the remaining at 1 h in [3] and in data set [6] were 69% and 78%, respectively. Besides, the values for the clearance in [4] and in [7] were 33.9 mL/min/kg and 7.71 mL/min/kg, respectively. The MRT in data set [5] came out at 3.5 h; in data set [8], 4.8 h. The IC50 in data set [1] was 946 nM; in data set [2] it was 40 nM. The Vd in data set [9] came out at 7.2 L/kg.

For `CNC(=O)c1ccc(Nc2nc(OCCO)c3c(-c4ccc5nc(C)oc5c4)c[nH]c3n2)c(OC)c1`, the IC50 in data set [1] was determined as 694 nM; in data set [2], 56 nM.

In the case of `CNC(=O)c1ccc(Nc2nc(OCCOC)c3c(-c4ccc5nc(C)oc5c4)c[nH]c3n2)c(OC)c1`, the IC50 in data set [1] is 3760 nM; in [2] it was 147 nM.

Consider `CNC(=O)c1ccc(Nc2nc(OC3CCCC3)c3c(-c4ccc(-c5nnc[nH]5)cc4)c[nH]c3n2)c(OC)c1`, for which, in [3], the remaining at 1 h came out at 84%. Also, the concentration for half-maximal inhibition (IC50) was 4860 nM in [1] and 77 nM in data set [2].

Take `COc1cc(C(=O)N(C)C)ccc1Nc1nc(OC2CCCC2)c2c(-c3ccc4nc(C)oc4c3)c[nH]c2n1`: the IC50 in [1] stood at 8310 nM; in [2], 113 nM.

Turning to `CC(=O)O[C@@]12CO[C@@H]1C[C@H](O)[C@@]1(C)C(=O)[C@H](O)C3=C(C)[C@@H](OC(=O)[C@H](O)[C@@H](NC(=O)OC(C)(C)C)c4ccccc4)C[C@@](O)([C@@H](OC(=O)c4ccccc4)[C@H]21)C3(C)C` [DOCETAXEL ANHYDROUS], the Activity in data set [10] came to 20%. For the same compound, the TGI entry in data set [11] is “Active”.

In the case of `COc1cc(C(=O)NC2COC2)ccc1Nc1nc(OC2CCCC2)c2c(-c3ccc4nc(C)oc4c3)c[nH]c2n1`, the remaining at 1 h was found to be 91% in data set [3] and 79% in data set [6]. Besides, the clearance in data set [4] is 13 mL/min/kg; in [7], 14.3 mL/min/kg. For the same compound, the MRT in [5] amounted to 4.7 h; in [8] it was 1.4 h. The figures for the 50% inhibitory concentration (IC50) in data set [1] and in [2] were 10000 nM and 123 nM, respectively. Besides, the Vd in data set [9] was 3.7 L/kg.

`COc1cc(C(=O)NC(C)(C)CO)ccc1Nc1nc(OC2CCCC2)c2c(-c3ccc4nc(C)oc4c3)c[nH]c2n1`: the figures for the IC50 in [1] and in [2] were 6090 nM and 109 nM, respectively.

For the compound `CNC(=O)c1ccc(Nc2nc(OC3CCCC3)c3c(-c4ccc5oc(C)nc5c4)c[nH]c3n2)c(OC)c1`, the remaining at 1 h in data set [3] was found to be 86%. The IC50 in data set [1] came to 10000 nM; in data set [2], 642 nM.

In the case of `CNC(=O)c1ccc(Nc2nc(OC3CCC3)c3c(-c4ccc5nc(C)oc5c4)c[nH]c3n2)c(OC)c1`, the IC50 in data set [1] was found to be 10000 nM; in data set [2], 47 nM.

Regarding `CNC(=O)c1ccc(Nc2nc(OC3CCOCC3)c3c(-c4ccc5nc(C)oc5c4)c[nH]c3n2)c(OC)c1`, the remaining at 1 h in data set [3] came out at 75%; in data set [6], 70%. Also, the values for the clearance in [4] and in data set [7] were 22.6 mL/min/kg and 67.6 mL/min/kg, respectively. Moreover, the mean residence time (MRT) came to 2.9 h in data set [5] and 1.8 h in [8]. In addition, the IC50 in data set [1] was found to be 10000 nM; in [2] it was 20 nM. In data set [9], the Vd amounted to 3.8 L/kg.

As to `CNC(=O)c1ccc(Nc2nc(OC3CCCC3)c3c(-c4ccncc4)c[nH]c3n2)c(OC)c1`, the remaining at 1 h in data set [3] stood at 83%. In addition, the IC50 turned out to be 10000 nM in data set [1] and 17 nM in data set [2].

Turning to `CNC(=O)c1ccc(Nc2nc(O[C@H]3CC[C@@](C)(O)CC3)c3c(-c4ccc5nc(C)oc5c4)c[nH]c3n2)c(OC)c1`, the remaining at 1 h is 76% in data set [3] and 65% in data set [6]. Moreover, the values for the clearance in data set [4] and in [7] were 17.6 mL/min/kg and 52.2 mL/min/kg, respectively. Also, the MRT in data set [5] was 2.9 h; in data set [8], 1 h. Also, the IC50 turned out to be 10000 nM in data set [1] and 8 nM in data set [2]. For the same compound, in data set [9], the Vd turned out to be 2.9 L/kg.

With `CNC(=O)c1ccc(Nc2nc(OC3CCCC3)c3c(-c4cn[nH]c4)c[nH]c3n2)c(OC)c1`, in [3], the remaining at 1 h was 36%. Also, the IC50 is 8120 nM in data set [1] and 9 nM in data set [2].

For the compound `COc1cc(C(=O)N2CCOCC2)ccc1Nc1nc(OC2CCCC2)c2c(-c3ccc4nc(C)oc4c3)c[nH]c2n1`, the IC50 turned out to be 6390 nM in [1] and 351 nM in data set [2].

As for `CNC(=O)c1ccc(Nc2nc(OC3CCCC3)c3c(-c4ccc5nc[nH]c5c4)c[nH]c3n2)c(OC)c1`, in [3], the remaining at 1 h was 46%. Further, the IC50 turned out to be 158 nM in data set [1] and 17 nM in data set [2].

As for `CNC(=O)c1ccc(Nc2nc(OC3COC3)c3c(-c4ccc5nc(C)oc5c4)c[nH]c3n2)c(OC)c1`, the IC50 was determined as 243 nM in [1] and 8 nM in data set [2].

On to `CNC(=O)c1ccc(Nc2nc(O[C@H]3CC[C@](C)(O)CC3)c3c(-c4ccc5nc(C)oc5c4)c[nH]c3n2)c(OC)c1`, for which the IC50 in [1] stood at 893 nM; in [2], 15 nM.

Turning to `CNC(=O)c1ccc(Nc2nc(OC3CCCC3)c3c(-c4ccc5cn[nH]c5c4)c[nH]c3n2)c(OC)c1`, the remaining at 1 h in data set [3] amounted to 85%. The 50% inhibitory concentration (IC50) is 10000 nM in data set [1] and 338 nM in data set [2].

In the case of `CNC(=O)c1ccc(Nc2nc(OC3CCCC3)c3c(-c4ccc(-c5ccn[nH]5)cc4)c[nH]c3n2)c(OC)c1`, in [3], the remaining at 1 h was 84%. Besides, the IC50 in data set [1] was 10000 nM; in [2], 61 nM.

Turning to `CNC(=O)c1ccc(Nc2nc(OC3CCCC3)c3c(-c4cccnc4)c[nH]c3n2)c(OC)c1`, the remaining at 1 h in data set [3] was 59%. Further, the IC50 in data set [1] came out at 10000 nM; in data set [2] it was 79 nM.

Turning to `CNC(=O)c1ccc(Nc2nc(OC3CCCC3)c3c(-c4ccc(CO)cc4)c[nH]c3n2)c(OC)c1`, in data set [3], the remaining at 1 h was 18%. In addition, the half-maximal inhibitory concentration (IC50) is 10000 nM in data set [1] and 89 nM in data set [2].

As to `COc1ccccc1Nc1nc(OC2CCCC2)c2c(-c3ccc4nc(C)oc4c3)c[nH]c2n1`, the IC50 in [1] was 10000 nM; in [2], 771 nM.

In the case of `COc1cc(C(=O)N2CCN(C)CC2)ccc1Nc1nc(OC2CCCC2)c2c(-c3ccc4nc(C)oc4c3)c[nH]c2n1`, the IC50 turned out to be 3210 nM in data set [1] and 37 nM in [2].
